Test results: ChEMBL document CHEMBL3576784, “Azolylthioacetamide: A Highly Promising Scaffold for the Development of Metallo-β-lactamase Inhibitors” (ACS Med Chem Lett, 2015)

These molecules were tested against Beta-lactamase (Aeromonas veronii, UniProt O31272) (assay: Inhibition of Aeromonas veronii metallo-beta-lactamase ImiS expressed in Escherichia coli BL21(DE3) using imipenem substrate pre-incubated for 30 mins by Lineweaver-Burk plot method). Settings: not given; call rule not given here.
Sequence of Beta-lactamase (O31272 whole entry): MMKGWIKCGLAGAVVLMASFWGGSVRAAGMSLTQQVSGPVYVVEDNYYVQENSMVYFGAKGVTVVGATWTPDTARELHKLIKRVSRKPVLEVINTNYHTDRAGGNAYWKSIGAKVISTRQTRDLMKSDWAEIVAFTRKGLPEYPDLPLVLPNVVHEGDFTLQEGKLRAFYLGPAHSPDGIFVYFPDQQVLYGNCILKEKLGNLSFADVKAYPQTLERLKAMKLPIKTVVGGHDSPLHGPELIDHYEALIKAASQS
In short: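 Purified enzyme; initial rates of imipenem hydrolysis followed by UV spectrophotometry (262 or 300 nm) in 50 mM Tris pH 7.0, 25 °C. Substrate 24–140 μM, inhibitor 0–10 μM. Rates in triplicate and averaged. Inhibition mode from Lineweaver–Burk plots. Ki from fits of initial velocity vs substrate concentration at each inhibitor level.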

SMILES | Ki
O=C(CSc1nnc(-c2ccccc2C(=O)O)[nH]1)NCc1ccccc1 | Not Active
O=C(O)CCc1nnc(SCC(=O)Nc2nc3ccccc3s2)[nH]1 | Not Active
O=C(O)CCCc1nnc(SCC(=O)Nc2nc3ccccc3[nH]2)[nH]1 | Not Active

Same assay, conditions: read-out: Ki

SMILES | Ki [µM]
O=C(CSc1nnc(-c2ccccc2C(=O)O)[nH]1)Nc1ccccc1 | 1.8
O=C(CSc1nnc(-c2ccccc2C(=O)O)[nH]1)Nc1nc2ccccc2[nH]1 | 3.6
O=C(CSc1nnc(-c2ccccc2C(=O)O)[nH]1)Nc1nc2ccccc2s1 | 1.2
O=C(CSc1nnc(-c2ccccc2C(=O)O)[nH]1)Nc1ccc(Cl)cc1 | 1.4
O=C(CSc1nnc(-c2ccccc2C(=O)O)[nH]1)Nc1ccc([N+](=O)[O-])cc1 | 2.2
O=C(CSc1nnc(-c2ccccc2C(=O)O)[nH]1)Nc1ccccc1Cl | 2.3
O=C(CSc1nnc(-c2ccccc2C(=O)O)[nH]1)Nc1cccc(Cl)c1 | 2.4
O=C(CSc1nnc(-c2ccccc2C(=O)O)[nH]1)Nc1ccccc1[N+](=O)[O-] | 2.7
O=C(CSc1nnc(-c2ccccc2C(=O)O)[nH]1)Nc1cccc([N+](=O)[O-])c1 | 1.9
O=C(O)CCc1nnc(SCC(=O)Nc2ccccc2)[nH]1 | > 5000
O=C(O)CCc1nnc(SCC(=O)Nc2nc3ccccc3[nH]2)[nH]1 | > 2500
O=C(O)CCc1nnc(SCC(=O)Nc2ccc(Cl)cc2)[nH]1 | > 5000
